Assay results from ChEMBL document CHEMBL2163332 (J Med Chem, 2012).
pEC50, pIC50, pKi: −log10 of the molar value. The source made the active and inactive calls. The calls are words filed in the database; no cut-off is given here.

Legend:
Mu-type opioid receptor [1] = molecular target: T1, Mu-type opioid receptor (Homo sapiens, UniProt P35372); experiment: Displacement of [3H]DAMGO from FLAG-tagged mu opioid receptor expressed in HEK293 cells after 60 mins by liquid scintillation counter; type: cell-based
T1 sequence (P35372 whole entry): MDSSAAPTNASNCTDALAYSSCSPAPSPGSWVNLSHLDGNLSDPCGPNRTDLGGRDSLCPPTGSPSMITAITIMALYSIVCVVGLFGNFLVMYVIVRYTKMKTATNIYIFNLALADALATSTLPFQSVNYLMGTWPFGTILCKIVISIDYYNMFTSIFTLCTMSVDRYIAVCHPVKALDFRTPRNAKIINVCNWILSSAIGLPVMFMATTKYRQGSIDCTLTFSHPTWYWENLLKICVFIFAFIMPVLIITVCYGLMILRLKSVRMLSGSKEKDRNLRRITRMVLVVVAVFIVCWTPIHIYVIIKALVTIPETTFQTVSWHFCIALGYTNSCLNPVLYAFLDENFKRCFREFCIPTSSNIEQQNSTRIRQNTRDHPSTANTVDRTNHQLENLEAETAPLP

[2] = molecular target: Delta-type opioid receptor (Mus musculus) (UniProt P32300); experiment: Agonist activity at delta opioid receptor in Kunming mouse vas deferens assessed as inhibition of electrically-stimulated muscle contraction in presence of delta opioid receptor antagonist naltrindole; type: functional, tissue-based
Chain of Delta-type opioid receptor (Mus musculus) (P32300 whole entry): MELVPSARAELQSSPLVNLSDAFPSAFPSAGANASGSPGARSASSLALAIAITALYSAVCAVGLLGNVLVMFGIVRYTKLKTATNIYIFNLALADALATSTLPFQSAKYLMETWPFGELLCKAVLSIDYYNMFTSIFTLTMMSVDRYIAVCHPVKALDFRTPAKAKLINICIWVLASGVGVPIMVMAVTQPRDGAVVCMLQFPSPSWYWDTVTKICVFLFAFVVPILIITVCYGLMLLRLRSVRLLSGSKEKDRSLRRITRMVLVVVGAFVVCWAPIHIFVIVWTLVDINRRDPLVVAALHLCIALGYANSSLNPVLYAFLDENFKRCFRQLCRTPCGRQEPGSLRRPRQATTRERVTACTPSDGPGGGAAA

[3] = molecular target: Delta-type opioid receptor (Homo sapiens, UniProt P41143); experiment: Displacement of [3H]DPDPE from Myc-tagged delta opioid receptor expressed in HEK293 cells after 60 mins by liquid scintillation counter; type: cell-based
Chain of Delta-type opioid receptor (Homo sapiens, UniProt P41143) (P41143 whole entry): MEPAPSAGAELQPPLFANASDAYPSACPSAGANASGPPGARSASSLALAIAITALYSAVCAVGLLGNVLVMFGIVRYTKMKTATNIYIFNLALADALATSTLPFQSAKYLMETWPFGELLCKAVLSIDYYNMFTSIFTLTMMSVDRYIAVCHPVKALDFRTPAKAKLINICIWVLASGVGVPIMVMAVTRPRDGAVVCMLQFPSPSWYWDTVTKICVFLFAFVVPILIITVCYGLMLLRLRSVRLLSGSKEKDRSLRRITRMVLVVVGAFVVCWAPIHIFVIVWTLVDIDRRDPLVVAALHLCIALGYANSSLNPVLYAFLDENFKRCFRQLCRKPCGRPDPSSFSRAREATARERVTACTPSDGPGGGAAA

Mu-type opioid receptor [4] = molecular target: T1, Mu-type opioid receptor; experiment: Agonist activity at mu opioid receptor expressed in HEK293 cells assessed as inhibition of forskolin-induced cAMP accumulation after 30 mins by liquid scintillation counter; type: functional, cell-based
Mus musculus [5] = experiment: Antinociceptive activity in icv dosed Kunming mouse assessed as inhibition of heat-induced tail flick after 5 to 60 mins; type: functional; settings: for ED50: central
Method in brief: (§1)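 Male Kunming mice (18−22 g), peptide or saline given icv; tail immersed in 50 ± 0.2 °C water and withdrawal latency recorded; only mice with baseline latency about 3−5 s used. Readings at 5, 10, 15, 20, 30, 40, 50 and 60 min post-injection; 10−15 mice per group. Naloxone 2 mg/kg ip 10 min before icv dosing for antagonism. ED50 with 95% confidence limits by graded dose−response.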

[6] = molecular target: Delta-type opioid receptor (Mus musculus, UniProt P32300); experiment: Agonist activity at delta opioid receptor in Kunming mouse vas deferens assessed as inhibition of electrically-stimulated muscle contraction; type: functional, tissue-based
Chain of Delta-type opioid receptor (Mus musculus, UniProt P32300) (P32300 whole entry): as the sequence (P32300 whole entry) above

Mu-type opioid receptor [7] = molecular target: Mu-type opioid receptor (Cavia porcellus, UniProt P97266); experiment: Agonist activity at mu opioid receptor in guinea pig ileum assessed as inhibition of electrically-stimulated muscle contraction; type: functional, tissue-based
Chain of Mu-type opioid receptor (Cavia porcellus, UniProt P97266) (P97266 whole entry): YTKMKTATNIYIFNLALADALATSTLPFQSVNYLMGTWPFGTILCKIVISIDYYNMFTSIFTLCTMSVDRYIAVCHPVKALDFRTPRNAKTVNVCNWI

[8] = Selectivity ratio of Ki for Myc-tagged delta opioid receptor to Ki for FLAG-tagged mu opioid receptor
Mu-type opioid receptor [9] = molecular target: T1, Mu-type opioid receptor; experiment: Agonist activity at mu opioid receptor expressed in HEK293 cells assessed as inhibition of forskolin-induced cAMP accumulation after 30 mins by liquid scintillation counter relative to control; type: functional, cell-based
Method in brief: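 MOR-expressing HEK293 cells seeded at 80% confluence the day before, washed with serum-free medium, preincubated 10 min at 37 °C with 1 mM IBMX, then peptide (5 × 10−11 to 5 × 10−5 M) with 50 μM forskolin added for 30 min at 37 °C. Lysis in 0.2 N HCl, neutralisation, cAMP measured by competition with [3H]cAMP for PKA (≥2 h, 4 °C) and charcoal separation; scintillation counting.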

Mus musculus [10] = experiment: Antinociceptive activity in naloxone treated Kunming mouse assessed as inhibition of heat-induced tail flick at 20 nmol/kg, icv after 10 mins post naloxone treatment; type: functional, organism-based; method in brief: as §1
Mus musculus [11] = experiment: Antinociceptive activity in Kunming mouse assessed as inhibition of heat-induced tail flick at 0.67 to 20 nmol/kg, icv; type: functional, organism-based; settings: TDE = time-dependent effect; method in brief: as §1
[12] = Half life in mouse brain homogenates; type: ADME, tissue-based; settings: brain homogenate
Method in brief: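 Peptide incubated at 37 °C in twice-washed 15% mouse brain membrane homogenate, final protein 2.1 mg/mL in 50 mM Tris, pH 7.4. Aliquots centrifuged 13000g, 15 min, 4 °C, filtered 0.22 μm and analysed by C18 RP-HPLC (acetonitrile/water, 0.05% TFA). Half-life from pseudo-first-order disappearance kinetics; at least three experiments.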

Mu-type opioid receptor [13] = molecular target: T1, Mu-type opioid receptor; experiment: Agonist activity at human FLAG-tagged mu opioid receptor expressed in HEK293 cells assessed as induction of ERK1/2 phosphorylation after 10 mins by Western blot analysis; type: functional, cell-based
Method in brief: (§2)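 Stable HEK293 line with FLAG-tagged MOR, in 12-well plates and serum-starved 16 h, then exposed to peptide at various concentrations for 10 min at 37 °C. Lysis in RIPA with 10 μM PMSF and phosphatase inhibitors. 20 μg protein run on 10% SDS-PAGE, blotted to PVDF and probed for phospho-ERK1/2 (Thr202/Tyr204) and total ERK1/2 (1:1000), ECL detection; at least three independent experiments.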

Mu-type opioid receptor [14] = molecular target: T1, Mu-type opioid receptor; experiment: Agonist activity at human FLAG-tagged mu opioid receptor expressed in HEK293 cells assessed as induction of ERK1/2 phosphorylation at 1 pM after 10 mins by Western blot analysis; type: functional, cell-based; method in brief: as §2
Mu-type opioid receptor [15] = molecular target: T1, Mu-type opioid receptor; experiment: Agonist activity at human FLAG-tagged mu opioid receptor expressed in HEK293 cells assessed as induction of ERK1/2 phosphorylation at 10 nM after 10 mins by Western blot analysis; type: functional, cell-based; method in brief: as §2

SMILES | pKi (Mu-type opioid receptor [1]) | inhibition [2] | pKi [3] | pEC50 (Mu-type opioid receptor [4]) | inhibition (Mu-type opioid receptor [4]) | inhibition (Mus musculus [5]) | pIC50 [6] | pIC50 (Mu-type opioid receptor [7]) | Ratio Ki [8] | Emax (Mu-type opioid receptor [9]) [%] | ED50 (Mus musculus [5]) [µmol/kg] | inhibition (Mus musculus [10]) | inhibition (Mus musculus [11]) | half-life [12] [h] | Activity (Mu-type opioid receptor [13]) | Activity (Mu-type opioid receptor [14]) | Activity (Mu-type opioid receptor [15])
C=C(C(N)=O)[C@@H](NC(=O)[C@H](Cc1c[nH]c2ccccc12)NC(=O)[C@@H]1CCCN1C(=O)[C@@H](N)Cc1ccc(O)cc1)c1ccc(F)cc1 | 7.86 | inactive | 4.77 | 8.13 | Dose-dependent effect | Dose-dependent effect | 6.89 | 7.50 | 1240 | 81.5 | – | – | – | – | – | – | –
C=C(C(N)=O)[C@@H](NC(=O)C(=C)[C@@H](NC(=O)[C@@H]1CCCN1C(=O)[C@@H](N)Cc1ccc(O)cc1)c1ccccc1)c1ccccc1 | 7.80 | inactive | 4.96 | 7.35 | Dose-dependent effect | Dose-dependent effect | 6.78 | 7.42 | 699 | 60.3 | – | – | – | – | – | – | –
C=C(C(N)=O)[C@@H](NC(=O)[C@H](Cc1c[nH]c2ccccc12)NC(=O)[C@@H]1CCCN1C(=O)[C@@H](N)Cc1ccc(O)cc1)c1ccc2ccccc2c1 | 7.56 | inactive | 4.07 | 7.15 | Dose-dependent effect | – | 6.85 | 7.74 | 3100 | 67.5 | – | – | – | – | – | – | –
C=C(C(N)=O)[C@@H](NC(=O)[C@H](Cc1c[nH]c2ccccc12)NC(=O)[C@@H]1CCCN1C(=O)[C@@H](N)Cc1ccc(O)cc1)c1ccc2c(c1)OCO2 | 8.11 | inactive | 4.73 | 7.97 | Dose-dependent effect | – | 6.36 | 7.84 | 2420 | 83.9 | – | – | – | – | – | – | –
C=C(C(N)=O)[C@@H](NC(=O)[C@H](Cc1c[nH]c2ccccc12)NC(=O)[C@@H]1CCCN1C(=O)[C@@H](N)Cc1ccc(O)cc1)c1cccc(Cl)c1 | 8.46 | inactive | 5.24 | 9.14 | Dose-dependent effect | Dose-dependent effect | 7.16 | 8.12 | 1670 | 92.5 | 0.00928 | inactive | tde | 1.5 | – | – | –
C=C(C(N)=O)[C@@H](NC(=O)[C@H](Cc1c[nH]c2ccccc12)NC(=O)[C@@H]1CCCN1C(=O)[C@@H](N)Cc1ccc(O)cc1)c1ccco1 | 9.66 | inactive | 4.30 | 10.48 | Dose-dependent effect | Dose-dependent effect | 7.80 | 8.53 | 226000 | 97.1 | 0.00142 | inactive | tde | 1.43 | Dose-dependent effect | Active | Active
C=C(C(N)=O)[C@@H](NC(=O)[C@H](Cc1c[nH]c2ccccc12)NC(=O)[C@@H]1CCCN1C(=O)[C@@H](N)Cc1ccc(O)cc1)c1ccccc1Cl | 8.26 | inactive | 4.83 | 9.08 | Dose-dependent effect | – | 6.44 | 7.78 | 2720 | 82.6 | – | – | – | – | – | – | –
NC(=O)[C@H](Cc1ccccc1)NC(=O)[C@H](Cc1c[nH]c2ccccc12)NC(=O)[C@@H]1CCCN1C(=O)[C@@H](N)Cc1ccc(O)cc1 | – | inactive | – | – | – | – | – | – | – | – | – | – | – | – | – | – | –
C=C(C(N)=O)[C@@H](NC(=O)[C@H](Cc1c[nH]c2ccccc12)NC(=O)[C@@H]1CCCN1C(=O)[C@@H](N)Cc1ccc(O)cc1)c1ccc(OC)cc1 | 8.32 | inactive | 4.99 | 7.96 | Dose-dependent effect | – | 6.52 | 7.07 | 2110 | 85.6 | – | – | – | – | – | – | –
C=C(C(N)=O)[C@@H](NC(=O)[C@H](Cc1c[nH]c2ccccc12)NC(=O)[C@@H]1CCCN1C(=O)[C@@H](N)Cc1ccc(O)cc1)c1cccc2ccccc12 | 7.59 | inactive | 4.07 | 7.14 | Dose-dependent effect | – | 7.07 | 7.47 | 3260 | 71 | – | – | – | – | – | – | –
C=C(C(N)=O)[C@@H](NC(=O)[C@H](Cc1c[nH]c2ccccc12)NC(=O)[C@@H]1CCCN1C(=O)[C@@H](N)Cc1ccc(O)cc1)c1ccoc1 | 9.56 | inactive | 4.29 | 10.47 | Dose-dependent effect | Dose-dependent effect | 7.99 | 8.40 | 186000 | 98.7 | 0.00155 | inactive | tde | 1.47 | Dose-dependent effect | Active | Active
C=C(C(N)=O)[C@@H](NC(=O)[C@H](Cc1c[nH]c2ccccc12)NC(=O)[C@@H]1CCCN1C(=O)[C@@H](N)Cc1ccc(O)cc1)c1ccccc1 | 9.27 | inactive | 4.25 | 9.80 | Dose-dependent effect | Dose-dependent effect | 8.12 | 8.17 | 105000 | 97.9 | 0.00233 | inactive | tde | 1.04 | Dose-dependent effect | Active | Active
C=C(C(N)=O)[C@@H](NC(=O)[C@H](Cc1c[nH]c2ccccc12)NC(=O)[C@@H]1CCCN1C(=O)[C@@H](N)Cc1ccc(O)cc1)c1ccc(Cl)cc1 | 8.15 | inactive | 4.97 | 7.92 | Dose-dependent effect | Dose-dependent effect | 7.44 | 7.82 | 1520 | 85.6 | – | – | – | – | – | – | –
NC(=O)[C@H](Cc1ccccc1)NC(=O)[C@H](Cc1ccccc1)NC(=O)[C@@H]1CCCN1C(=O)[C@@H](N)Cc1ccc(O)cc1 | – | inactive | – | – | – | – | – | – | – | 82.8 | – | – | – | – | – | – | –
C=C(C(=O)N[C@@H](Cc1ccccc1)C(N)=O)[C@@H](NC(=O)[C@@H]1CCCN1C(=O)[C@@H](N)Cc1ccc(O)cc1)c1ccccc1 | 6.99 | inactive | 4.23 | 7.44 | Dose-dependent effect | Dose-dependent effect | < 5.00 | 7.68 | 576 | 70.8 | – | – | – | – | – | – | –
